# Compounds with a hit are over-represented: about 2.3% of the library has one in this group of screens.
# Scp1 inh – Scp-1 (human) phosphatase inhibition; Recombinant Scp1, phosphopeptide, malachite green phosphate absorbance; 0.88% of 340,000 active; inhibition, % at 20 µM;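 active = inhibition above about 50% at 20 µM, limit read from the data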;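 note: plate controls were DMSO wells with enzyme for no effect and wells lacking enzyme for full effect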
# Target sequence (Q9GZU7 76-261 limits assumed): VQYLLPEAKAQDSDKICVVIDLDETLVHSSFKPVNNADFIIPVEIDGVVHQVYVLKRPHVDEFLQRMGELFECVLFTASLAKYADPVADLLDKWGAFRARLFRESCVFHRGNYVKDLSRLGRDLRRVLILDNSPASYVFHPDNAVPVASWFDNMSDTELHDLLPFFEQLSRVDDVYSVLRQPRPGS
#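 Test system: SCP-1 phosphatase catalytic domain, residues 76-261 | Compound dosing: One concentration, 20 µM, with 1.0% DMSO | Schedule: 45 min room-temperature reaction, 5 min colour, 30 min stabiliser | Detection: Absorbance at 630 nm | Read-out basis: % inhibition of SCP-1 phosphate liberation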
# DNMT1 block – DNMT1 (human) enzyme inhibition; AID 588458; inhibition (reported as % activation of signal), % at 10 µM; DNMT1 molecular beacon, Hinp1I cleavage, fluorescence; 0.83% of 360,000 active; in the data active = inhibition above about 50%
# STEP block – inhibitors of human striatal-enriched phosphatase STEP; P54829; recombinant STEP, OMFP fluorogenic substrate, fluorescence; inhibition, % at 20 µM; 0.25% of 360,000 active; AID 588621;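 active = inhibition at 20 µM, scaled per plate between control wells, above about 37%, limit read from the data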;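 note: 0% = DMSO with enzyme and substrate and 100% = substrate only without enzyme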
#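 System: STEP phosphatase, cell-free reaction; Buffer or medium: Bis-Tris pH 6.0 buffer with DTT, detergent; Incubation: 20 min at room temperature, dark; Measured by: fluorescence, 480/540 nm.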
# Rpn11 inh – Rpn11 (human) deubiquitinase inhibition; 0.59% of 360,000 active; inhibition, % at 20 µM; AID 588493; human 26S proteasome, Ub4-pepOG fluorescence polarization; 20S core pre-blocked with epoxomicin; O00487;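 active = inhibition at 20 µM, scaled to each plate's controls, above about 33%, limit read from the data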
# LMPTP inh – blocks human LMPTP phosphatase. P24666. recombinant LMPTP-A, OMFP fluorogenic substrate, fluorescence intensity. inhibition, % at 20 µM. 0.22% of 360,000 active;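 active = compounds that cut the enzyme signal by at least half of the control window in the single-dose screen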;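 note: plate controls were DMSO wells with enzyme plus substrate for no effect and substrate without enzyme for full effect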
# Target sequence (P24666 whole entry, looked up): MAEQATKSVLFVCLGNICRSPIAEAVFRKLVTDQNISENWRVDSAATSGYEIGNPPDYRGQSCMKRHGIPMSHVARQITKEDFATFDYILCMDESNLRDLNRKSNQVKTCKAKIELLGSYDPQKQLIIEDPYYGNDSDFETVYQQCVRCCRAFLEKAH
#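 Assay system: LMPTP-A, protein tyrosine phosphatase of low molecular weight / Medium: pH 6.0 Bis-Tris buffer with DTT and Triton X-100 / Schedule: 50 min enzyme reaction at room temperature, protected from light / Measured by: endpoint fluorescence intensity from OMFP dephosphorylation / Read-out basis: % inhibition relative to no-enzyme and uninhibited control wells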
# SUMO1-SIM PPI – SUMO1-SIM interaction modulation. P63165. SUMO1 binding to a labelled peptide, TR-FRET, 1 h. inhibition, % at 20 µM. 0.33% of 360,000 active; in the data active = inhibition above about 37%
# Target sequence (P63165 whole entry, looked up): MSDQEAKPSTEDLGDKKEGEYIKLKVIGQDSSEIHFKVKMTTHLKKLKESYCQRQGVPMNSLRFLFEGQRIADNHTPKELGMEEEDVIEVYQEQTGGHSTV
# * hit, by the source's call; . = not tested or not shown.
SMILES,Scp1 inh,DNMT1 block,STEP block,Rpn11 inh,LMPTP inh,SUMO1-SIM PPI
O=C(CCc1c[nH]c2ccccc12)NCC(=O)Nc1ccc(F)c(F)c1F,-4.9,2.0,-2.5,-8.1,-2.1,0.0
CC(CNC(=O)c1cccs1)c1ccc([N+](=O)[O-])cc1 (stereo unspecified),4.7,-2.9,-2.6,7.1,-1.4,55.5*
CCOc1cc(/C=C(/C#N)C(=O)Nc2ccc(OC)cc2)ccc1OCc1ccc(C(=O)O)cc1,13.6,4.2,22.8,10.6,80.3*,8.6
CC(C)(C)OC(=O)NCc1ccc(NC(=O)c2nc[nH]c2C(=O)NCCCCCCNC(=O)c2[nH]cnc2C(=O)Nc2ccc(CNC(=O)OC(C)(C)C)cc2)cc1,-4.9,15.3,0.5,6.6,7.9,6.8
COc1ccc(CCn2c(=N)c(C(=O)NCc3ccco3)cc3c(=O)n4ccccc4nc32)cc1OC,11.8,2.4,-0.7,3.7,27.0,50.8*
Cc1cn(-c2cc(NC(=O)c3ccc(C)c(NC(=O)c4cccc(-c5cn[nH]c(=O)c5)c4)c3)cc(C(F)(F)F)c2)cn1,5.4,4.5,1.8,107.4*,-1.3,73.3*
COc1cc(C(=O)NCC(=O)NC(C)c2ccc(-n3ccnc3)cc2)cc(OC)c1OC (stereo unspecified),-1.9,2.3,2.1,1.2,-0.5,12.1
COc1cccc(CNc2ccc(S(=O)(=O)Nc3nccs3)cc2)c1O,-4.9,-1.4,2.4,1.3,-0.3,37.6*
Cc1ccc(/C=C/C(=O)Nc2nccs2)o1,-7.6,7.2,-5.2,-9.3,-1.1,-10.7
CC1(C(=O)Nc2cccnc2)Cc2c(-c3ccc4c(c3)OCO4)ccnc2O1 (stereo unspecified),.,1.4,0.6,0.3,0.0,-0.1
COc1cccc(NC(=O)CN(C)C(=O)c2cc3c(s2)CCC(C)C3)c1 (stereo unspecified),-9.0,-4.5,-2.5,2.8,-9.6,-32.8
Nc1nc(N)c2c(ccc3c2ccn3Cc2cccc([N+](=O)[O-])c2)n1,.,-9.6,8.1,-5.7,68.6*,10.4
CCOC(=O)C1(CCCc2ccccc2)CCN(C(=O)c2cc(C)nn2CC)CC1,-4.5,-3.9,-0.9,-3.2,0.0,43.4*
COC(=O)c1ccc(CNC(=O)c2ccc(S(=O)(=O)N3CCCC(C)C3)cc2)cc1 (stereo unspecified),-8.2,50.0*,2.7,-4.3,0.1,0.3
O=C(O)COc1ccc(/C=N/NC(=O)c2ccc(-c3csc(Nc4ccc(Cl)cc4)n3)cc2)cc1,100.0*,-65.9,93.4*,69.9*,92.0*,120.6*
COCc1cc(=O)n2[nH]c(C(C)(C)C)cc2n1,-13.3,0.1,-1.7,-0.4,-0.6,2.0
N#C/C(C(=O)NCCc1ccccc1)=C1/N=C(NC(=O)c2cccs2)c2ccccc21,-7.3,16.3,2.0,1.8,-0.1,48.2*
Cc1c(Br)c([N+](=O)[O-])nn1CC(=O)NCCc1ccc(Cl)cc1,0.2,-2.0,0.2,-1.7,1.0,42.9*
COC(=O)c1[nH]c2ccccc2c1CN1CCOCC1,3.6,-0.9,-2.4,2.2,-0.3,2.1
COc1ccc2c(c1)C(=NNc1ccc(C(=O)O)cc1)c1cc(OC)ccc1-2,11.7,-5.8,-0.6,11.4,10.9,-8.7
Cc1ccc(C(=O)NN2C(=O)C3C(C2=O)C2C=CC3C23CC3)cc1 (stereo unspecified),0.6,-0.1,0.4,4.0,-1.4,59.7*
CC1(OC(=O)c2cccs2)C(=O)C=C2C=C3CCCN3C=C2C1=O (stereo unspecified),54.9*,100.5*,8.9,-62.0,11.3,23.3
C=C(C)CNC(=S)N1CCN(C(c2ccccc2)c2ccccc2)CC1,-10.4,2.1,-0.4,-0.4,0.5,44.0*
O=C(NCCCN1CCOCC1)c1sc2cc([N+](=O)[O-])ccc2c1Cl,-1.0,-9.7,93.4*,-3.8,3.1,-25.8
COc1cccc2sc3cc(C#Cc4ccccn4)ccc3c(=O)c12,21.5,10.0,2.1,13.4,6.0,-13.0
COc1cccc2c1[C@@H]1CN(CCCCn3c(=O)[nH]c4c(sc5ncc(-c6ccccc6)nc54)c3=O)C[C@@H]1CO2,14.0,-11.3,6.2,-0.2,67.5*,-17.3
O=C(CC1CCCC1)N1CCN(S(=O)(=O)c2cccc(F)c2)CC1,-4.9,-0.3,1.7,0.0,0.1,1.6

# Screening data as filed in PubChem.
